Tested on: HEK-293T
Test: Multiplex assay against HEK293T
Type: toxicity, cell-based
Settings: human
How it was run: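 Imaging took place on a CQ1 microscope at 37°C and 5% CO2 once compound had been added to live cells stained at seeding with Hoechst33342, BioTracker Green Microtubule Cytoskeleton Dye, MitoTracker Red and Annexin V Alexa Fluor 680. CellPathfinder machine-learning gating classed cells as Hoechst high-intensity objects or normal cells, classed normal cells as having healthy, pyknosed or fragmented nuclei, and classed pyknosed cells as mitotic or apoptotic. Tubulin, mitochondrial-mass and membrane-permeability phenotypes are per cents of the healthy-nucleus cells.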

[1] = 12 h, 1 µM, compound concentration 1 uM, replicate 1
[2] = 12 h, 1 µM, compound concentration 1 uM, replicate 2
[3] = 12 h, 10 µM, compound concentration 10 uM, replicate 1
[4] = 12 h, 10 µM, compound concentration 10 uM, replicate 2
[5] = 24 h, 1 µM, compound concentration 1 uM, replicate 1
[6] = 24 h, 1 µM, compound concentration 1 uM, replicate 2
[7] = 24 h, 10 µM, compound concentration 10 uM, replicate 1
[8] = 24 h, 10 µM, compound concentration 10 uM, replicate 2
[9] = 48 h, 1 µM, compound concentration 1 uM, replicate 1
[10] = 48 h, 1 µM, compound concentration 1 uM, replicate 2
[11] = 48 h, 10 µM, compound concentration 10 uM, replicate 1
[12] = 48 h, 10 µM, compound concentration 10 uM, replicate 2

For COCCn1c(C)c(C)s/c1=N\C(=O)C1C(C)(C)C1(C)C, the “Population Apoptotic (%)” value [1] was 37%, the “Population Fragmented Nuclei (%)” value [1] was 10% and the “Population Healthy Nuclei (%)” value [1] was 77%. The “Population Hoechst High Intensity Objects (%)” value [1] was 6%, the “Population Membrane Permeable-Phenotype (%)” value [1] was 0% and the “Population Mitochondria Different-Phenotype (%)” value [1] was 45%. For the same molecule, the “Population Mitotic Cells (%)” value [1] was 62%, the “Population Normal (%)” value [1] was 93% and the “Population Pyknosed Nuclei (%)” value [1] was 12%. For the same molecule, the “Population Tubulin-Different-Phenotype (%)” value [1] was 29%, the “Total Cell Count” value [1] was 335 and the “Population Apoptotic (%)” value [2] was 41%. For the same molecule, the “Population Fragmented Nuclei (%)” value [2] was 5%, the “Population Healthy Nuclei (%)” value [2] was 82% and the “Population Hoechst High Intensity Objects (%)” value [2] was 4%. For the same molecule, the “Population Mitochondria Different-Phenotype (%)” value [2] was 77%, the “Population Mitotic Cells (%)” value [2] was 58% and the “Population Normal (%)” value [2] was 95%. The “Population Tubulin-Different-Phenotype (%)” value [2] was 26%, the “Total Cell Count” value [2] was 304 and the “Population Apoptotic (%)” value [3] was 77%. For the same molecule, the “Population Fragmented Nuclei (%)” value [3] was 33%, the “Population Healthy Nuclei (%)” value [3] was 52% and the “Population Hoechst High Intensity Objects (%)” value [3] was 18%. For the same molecule, the “Population Membrane Permeable-Phenotype (%)” value [3] was 0%, the “Population Mitochondria Different-Phenotype (%)” value [3] was 91% and the “Population Mitotic Cells (%)” value [3] was 22%. The “Population Normal (%)” value [3] was 81%, the “Population Pyknosed Nuclei (%)” value [3] was 13% and the “Population Tubulin-Different-Phenotype (%)” value [3] was 67%. For the same molecule, the “Total Cell Count” value [3] was 80, the “Population Apoptotic (%)” value [4] was 53% and the “Population Fragmented Nuclei (%)” value [4] was 8%. The “Population Healthy Nuclei (%)” value [4] was 75%, the “Population Hoechst High Intensity Objects (%)” value [4] was 11% and the “Population Mitochondria Different-Phenotype (%)” value [4] was 72%. The “Population Mitotic Cells (%)” value [4] was 46%, the “Population Normal (%)” value [4] was 88% and the “Population Pyknosed Nuclei (%)” value [4] was 16%. The “Population Tubulin-Different-Phenotype (%)” value [4] was 38%, the “Total Cell Count” value [4] was 315 and the “Population Apoptotic (%)” value [5] was 19%. For the same molecule, the “Population Fragmented Nuclei (%)” value [5] was 7%, the “Population Healthy Nuclei (%)” value [5] was 81% and the “Population Hoechst High Intensity Objects (%)” value [5] was 4%. The “Population Membrane Permeable-Phenotype (%)” value [5] was 0%, the “Population Mitochondria Different-Phenotype (%)” value [5] was 26% and the “Population Mitotic Cells (%)” value [5] was 80%. The “Population Normal (%)” value [5] was 95%, the “Population Pyknosed Nuclei (%)” value [5] was 11% and the “Population Tubulin-Different-Phenotype (%)” value [5] was 20%. The “Total Cell Count” value [5] was 447, the “Population Apoptotic (%)” value [6] was 35% and the “Population Fragmented Nuclei (%)” value [6] was 8%. For the same molecule, the “Population Hoechst High Intensity Objects (%)” value [6] was 7%, the “Population Mitochondria Different-Phenotype (%)” value [6] was 47% and the “Population Mitotic Cells (%)” value [6] was 64%. The “Population Normal (%)” value [6] was 92%, the “Population Pyknosed Nuclei (%)” value [6] was 10% and the “Population Tubulin-Different-Phenotype (%)” value [6] was 17%. The “Total Cell Count” value [6] was 383, the “Population Apoptotic (%)” value [7] was 71% and the “Population Fragmented Nuclei (%)” value [7] was 30%. The “Population Healthy Nuclei (%)” value [7] was 61%, the “Population Hoechst High Intensity Objects (%)” value [7] was 15% and the “Population Membrane Permeable-Phenotype (%)” value [7] was 0%. For the same molecule, the “Population Mitochondria Different-Phenotype (%)” value [7] was 53%, the “Population Mitotic Cells (%)” value [7] was 28% and the “Population Normal (%)” value [7] was 84%. For the same molecule, the “Population Pyknosed Nuclei (%)” value [7] was 8%, the “Population Tubulin-Different-Phenotype (%)” value [7] was 36% and the “Total Cell Count” value [7] was 101. The “Population Apoptotic (%)” value [8] was 45%, the “Population Fragmented Nuclei (%)” value [8] was 11% and the “Population Healthy Nuclei (%)” value [8] was 75%. The “Population Hoechst High Intensity Objects (%)” value [8] was 7%, the “Population Mitochondria Different-Phenotype (%)” value [8] was 62% and the “Population Mitotic Cells (%)” value [8] was 54%. For the same molecule, the “Population Normal (%)” value [8] was 92%, the “Population Pyknosed Nuclei (%)” value [8] was 13% and the “Population Tubulin-Different-Phenotype (%)” value [8] was 30%. The “Total Cell Count” value [8] was 376, the “Population Apoptotic (%)” value [9] was 20% and the “Population Fragmented Nuclei (%)” value [9] was 13%. The “Population Healthy Nuclei (%)” value [9] was 75%, the “Population Hoechst High Intensity Objects (%)” value [9] was 3% and the “Population Membrane Permeable-Phenotype (%)” value [9] was 0%. The “Population Mitochondria Different-Phenotype (%)” value [9] was 22%, the “Population Mitotic Cells (%)” value [9] was 79% and the “Population Normal (%)” value [9] was 96%. For the same molecule, the “Population Pyknosed Nuclei (%)” value [9] was 11%, the “Population Tubulin-Different-Phenotype (%)” value [9] was 14% and the “Total Cell Count” value [9] was 649. For the same molecule, the “Population Apoptotic (%)” value [10] was 45%, the “Population Fragmented Nuclei (%)” value [10] was 11% and the “Population Healthy Nuclei (%)” value [10] was 81%. The “Population Mitochondria Different-Phenotype (%)” value [10] was 31%, the “Population Mitotic Cells (%)” value [10] was 55% and the “Population Normal (%)” value [10] was 97%. The “Population Pyknosed Nuclei (%)” value [10] was 7%, the “Population Tubulin-Different-Phenotype (%)” value [10] was 12% and the “Total Cell Count” value [10] was 567. For the same molecule, the “Population Apoptotic (%)” value [11] was 60%, the “Population Fragmented Nuclei (%)” value [11] was 18% and the “Population Healthy Nuclei (%)” value [11] was 73%. For the same molecule, the “Population Hoechst High Intensity Objects (%)” value [11] was 2%, the “Population Membrane Permeable-Phenotype (%)” value [11] was 2% and the “Population Mitochondria Different-Phenotype (%)” value [11] was 30%. For the same molecule, the “Population Mitotic Cells (%)” value [11] was 40%, the “Population Normal (%)” value [11] was 97% and the “Population Pyknosed Nuclei (%)” value [11] was 8%. For the same molecule, the “Population Tubulin-Different-Phenotype (%)” value [11] was 31%, the “Total Cell Count” value [11] was 191 and the “Population Apoptotic (%)” value [12] was 38%. For the same molecule, the “Population Fragmented Nuclei (%)” value [12] was 13%, the “Population Healthy Nuclei (%)” value [12] was 79% and the “Population Hoechst High Intensity Objects (%)” value [12] was 4%. For the same molecule, the “Population Membrane Permeable-Phenotype (%)” value [12] was 0%, the “Population Mitochondria Different-Phenotype (%)” value [12] was 46% and the “Population Mitotic Cells (%)” value [12] was 61%. The “Population Normal (%)” value [12] was 95%, the “Population Pyknosed Nuclei (%)” value [12] was 6% and the “Population Tubulin-Different-Phenotype (%)” value [12] was 24%. For the same molecule, the “Total Cell Count” value [12] was 493.

Reference: ChEMBL document CHEMBL5058577, “EUbOPEN Chemogenomics Library 2 (Multiplex)” (2022)
